Compound activity from PubChem BioAssay.
Only some compounds are listed: those with a hit (about 1.9% of all), similar ones and a draw of the others.
IMP-1 inhibitor = IMP-1 metallo-beta-lactamase inhibitors, primary screen, biochemical, epi-absorbance readout, Pseudomonas aeruginosa enzyme; purified IMP-1, nitrocefin hydrolysis, epi-absorbance fluorescence; actives 0.45% (n = 290,000); inhibition, % at 5.6 µM; metallo-beta-lactamase IMP-1 (Pseudomonas aeruginosa); AID 1556, 2009;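 active = inhibition above the mean plus 3 SD of all compounds in the same screening run, cut at about 4.5% in these data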;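 also: 0% = IMP-1 with DMSO and 100% = DMSO wells lacking enzyme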
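System: purified recombinant IMP-1 beta-lactamase. Medium: Zinc- and detergent-supplemented HEPES buffer, pH 7.1. Compound: one 5.6 µM dose […]. Schedule: 15 min preincubation plus 25 min reaction at 25 °C. Technique: Epi-absorbance fluorescence, 480 nm excitation, 530 nm emission.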
NS3 helicase inh = inhibitors of HCV NS3 helicase, primary screen, biochemical, Cy5 molecular beacon fluorescence; Hepatitis C virus NS3 helicase; NS3 helicase DNA unwinding; inhibition, % at 10.9 µM; actives 0.56% (n = 290,000); AID 1800, 2009;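 active = inhibition above the mean of all tested compounds plus 3 SD, set per campaign, cut at about 35% in these data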;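 also: 0% = DMSO wells and 100% = thioflavine S control wells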
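Control set: DMSO versus 110 µM thioflavine S; Material: NS3 helicase fragment of HCV; Measured by: Cy5 fluorescence at 0 and 60 min, beacon hairpin quenching; Read-out basis: percent inhibition from t60/t0 fluorescence ratio; Times: reaction time 60 min, 25 °C; Repeats: single replicate; Compound dosing: single dose, 10.9 µM nominal final, DMSO 0.8% final.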
DNA FID counter = compounds displacing fluorescent DNA intercalator, primary screen, artefact control for HCV NS3 helicase inhibitor project, biochemical, FID fluorescence | actives 0.17% (n = 290,000) | inhibition, % at 7.9 µM | DNA fluorescent intercalator displacement | AID 1845, 2009; in the data active = inhibition above about 37%;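 also: 0% = vehicle and 100% = reference compound; higher means more ethidium bromide displaced from hairpin DNA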
VIM-2 inhibitor = VIM-2 metallo-beta-lactamase inhibitors, primary screen, biochemical, epi-absorbance readout, Pseudomonas aeruginosa enzyme. AID 1527, 2009. purified VIM-2, nitrocefin hydrolysis, epi-absorbance fluorescence. inhibition, % at 5.6 µM. actives 0.89% (n = 290,000);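 active = inhibition above the mean of all tested compounds plus 3 SD, cutoff set per screening run, cut at about 7.5% in these data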;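 also: red hydrolysis product quenches plate fluorescence so inhibitors raise well fluorescence; 0% = enzyme with DMSO and 100% = DMSO without enzyme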
Numbers without * were called inactive.

SMILES | IMP-1 inhibitor | NS3 helicase inh | DNA FID counter | VIM-2 inhibitor
COc1ccc(CN2CCNC(=O)C2CC(=O)NCCc2nc(C)c(C)s2)cc1C (configuration not stated) | 3 | -43 | -18 | -5
NC(=O)c1ccccc1NC(=O)COc1ccc2c(c1)OCO2 | 0 | 0 | -7 | -4
Clc1ccc2c(N/N=C/c3cccnc3)ccnc2c1 | 1 | -2 | 12 | 11*
O=C(CN1C(=O)COc2ccccc21)NCCCN1CCN(c2ccccc2F)CC1 | 3 | 23 | 37* | 2
CCc1cc(=O)oc2cc(C)cc(OCC(=O)N[C@@H](CSCc3ccccc3)C(=O)O)c12 | -4 | 14 | -8 | -2
O=C(O)c1cc([N+](=O)[O-])ccc1NCc1ccccc1Cl | -3 | 20 | -24 | 11*
Cc1cnnc2c1-c1no[n+]([O-])c1CC2 | -4 | 2 | 0 | -2
COC(=O)CCC(=O)Nc1ccc(S(=O)(=O)Nc2nc(C)cc(C)n2)cc1 | 4.8* | -2 | -4 | 0
COc1ccccc1N1CCN(C(=O)c2cc3c(=O)n(C)c4ccccc4c3n2C)CC1 | -2 | -13 | -38 | 8.8*
O=C(CC1C(=O)NCCN1Cc1cccc(F)c1)NC1CCCCCC1 (configuration not stated) | -2 | -9 | -31 | -3
CCC1=NN2C(=N)/C(=C\c3ccc(OCCOc4ccc(NC(C)=O)cc4)cc3)C(=O)N=C2S1 | -3 | 7 | -22 | 10*
COc1ccc2c(c1OC)C(=O)OC2 | 0 | 4 | -2 | 0
CCN(CC)CCNC(=O)c1c(C)n(-c2ccccc2)c2cc(Br)c(OC)cc12 | -2 | -88 | 22 | 8.0*
Cn1nnnc1SCCNC(=O)C1CCC(=O)N(Cc2ccc(Cl)cc2)C1 (configuration not stated) | -3 | -1 | -13 | -1
CCCOc1cccc(C(=O)NC(=S)Nc2ccc(N3CCN(C)CC3)cc2)c1 | 0 | -26 | 5 | 12*
O=C(Nc1cccc(F)c1)NC1CCN(Cc2ccccc2)CC1 | 0 | -3 | 7 | -1
Cc1nc(CCNC(=O)CC2C(=O)NCCN2Cc2ccccc2)sc1C (configuration not stated) | 5.0* | -3 | 0 | -1
Cc1c(C(=O)c2ccc(Cl)cc2[N+](=O)[O-])c2ccccn2c1CCC#N | -1 | -11 | 3 | -3
CCC(C)[C@H](NC(=O)N1CC(=O)Nc2ccccc21)C(=O)N1CCC[C@H]1C(=O)O (some centres not stated) | -3 | 8 | -7 | -3
O=C(CN1CCN(CCN2C(=O)c3cccc4cccc(c34)C2=O)CC1)c1ccc(F)cc1 | -3 | -8 | 8 | 8.9*
COc1ccc(NC(=O)Cc2nnc(SCC(=O)NC3CCCCC3)n2C)cc1 | -2 | 8 | -12 | -1
O=C(OCc1nnc(-c2ccc(Cl)cc2)o1)c1ccc(=O)n(Cc2ccccc2)n1 | 4.8* | -1 | -15 | -6
Cc1nc(NCc2cccnc2)c2c3c(sc2n1)CC(C)CC3 (configuration not stated) | -1 | -3 | -23 | 9.9*
CCN1CCN(C(=O)c2cc3c(-c4ccc(Cl)cc4)nn(C)c3s2)CC1 | 0 | -77 | 24 | 11*
Cc1c(/C(O)=C2/C(=O)C(=O)N(CCN3CCOCC3)C2c2cccs2)cnn1-c1ccccc1 (configuration not stated) | 6.1* | 16 | -18 | 0
SMILES | IMP-1 inhibitor | NS3 helicase inh | DNA FID counter | VIM-2 inhibitor
O=[N+]([O-])c1cccc(S(=O)(=O)NCCc2cccs2)c1 | -3 | -5 | -2 | -1
COc1ccc(CCn2c(=N)c(C(=O)NC3CCCC3)cc3c(=O)n4ccccc4nc32)cc1OC | -2 | -10 | 8 | 10*
CC(/C=C\c1ccccc1)=C/C(=O)O | -2 | 9 | -5 | -2
CCn1c(SC(=O)NC2CCCCC2)nnc1-c1cccs1 | -4 | 3 | -3 | 11*
O=c1cc(N2CCCC2)c2ccccc2o1 | -1 | 3 | 7 | 1
CN(C(=O)Nc1cnccc1C(F)(F)F)C1CCCCC1 | -2 | -5 | -8 | -3
Cc1ccc(C)c(Nc2nc3ccc(C)cc3n3cnnc23)c1 | -4 | 3 | -20 | -2
Cn1c(C(=O)N2CCN(C(=O)c3ccco3)CC2)cc2c(=O)n(C)c3ccccc3c21 | -2 | 1 | -17 | 11*
COc1cccc(C(C[N+](=O)[O-])c2c(C)[nH]n(-c3ccccc3)c2=O)c1 (configuration not stated) | 2 | 2 | -12 | 12*
Cc1ccc(Cl)c2c1=NC(=O)C=2c1[nH]c(=S)[nH]c1O | 6.4* | -9 | 7 | 2
O=C(O)c1ccccc1C(=O)NCCc1ccc(Cl)cc1 | -3 | 0 | -3 | -4
Oc1ccc(/C=N/n2c(-c3ccccc3)n[nH]c2=S)cc1 | 0 | -4 | -5 | 9.2*
O=C(NCCCn1ccnc1)c1cc(-c2ccncc2)nc2ccccc12 | -1 | -7 | 2 | 11*
CCOC(=O)c1ccccc1Nc1cc(C)nc2nc(C)nn12 | -2 | 1 | -11 | 9.5*
Cc1ccc(NC(=S)N2CCN(CCN3C(=O)c4cccc5cccc(c45)C3=O)CC2)cc1 | -7 | 1 | 8 | 8.1*
Cc1oc(-c2ccc(-c3ccccc3)cc2)nc1CN(CCO)C(C)C | 0 | -26 | 7 | 0
CCc1[nH]nc(C(=O)NC2CCCc3c2cnn3-c2cc(C)cc(C)c2)c1C (configuration not stated) | -3 | -7 | -35 | -3
CCOc1cc(S(=O)(=O)NCc2cccnc2)c(C)cc1C | -3 | -18 | -14 | -3
CC1(C)Cc2c(sc3nc(NCCN4CCOCC4)n4ncnc4c23)CO1 | 16* | 8 | 4 | 7
COc1cc(C=C(C(C)=O)C(C)=O)ccc1O | -2 | -3 | -2 | -4
Cc1ccccc1-n1nc2c(c1NC(=O)c1c(-c3ccccc3Cl)noc1C)CSC2 | 44* | -5 | -9 | -2
O=C(CN1CCOCC1)n1c2ccccc2c2ccccc21 | -1 | -4 | -2 | -6
CCC(CC)C(=O)NCCc1ccc(OC)cc1 | 1 | 1 | -3 | -2
Cc1ccc2nc3c(c(Nc4cccc(O)c4)c2c1)CCC3 | -2 | -1 | 4 | 9.4*
CCCC(C)C(=O)Nc1nc(C)c(-c2csc(Nc3cc(Cl)ccc3C)n2)s1 (configuration not stated) | 9.9* | -4 | -5 | -2
COCCCNC(=O)c1cc2c(=O)n(C)c3ccccc3c2n1C | -3 | 6 | -13 | 7.8*
O=C(CCSc1ccccc1)Nc1ccc(S(=O)(=O)N2CCOCC2)cc1 | 47* | -3 | -6 | 0
c1ccc(C2Nc3cccc4cccc(c34)N2)cc1 | -3 | 15 | -1 | -1
Cc1ccc(CCNC(=O)CCCn2nc(C)c3c(C)n(-c4ccc(C)cc4)nc3c2=O)cc1 | -1 | -11 | -54 | 0
O=C(NN1C(=O)C2C3C=CC(C3)C2C1=O)c1ccccc1 (configuration not stated) | -3 | 0 | 0 | -3
